Experimental data of several laboratories.
ERG11: Lanosterol 14-alpha demethylase (ERG11, Candida albicans, UniProt P10613)
ST14: Suppressor of tumorigenicity 14 protein (ST14, Homo sapiens, UniProt Q9Y5Y6)
HTR7: 5-hydroxytryptamine receptor 7 (HTR7, Homo sapiens, UniProt P34969)
Integrin alpha-V/beta-6: Integrin alpha-V/beta-6 (Homo sapiens, UniProt P06756+P18564)

SMILES	target	observed	mode	technique	measurement	value
OC(COc1ccc(-c2nnco2)cc1)CN1CCN(CC(O)COc2ccc(-c3nnco3)cc2)CC1 (centres unmarked)	ERG11	enzyme activity	inhibitor	mass spectrometry	IC50	> 50000 nM
COCCC(=O)N[C@@H](CCC(N)=O)C(=O)N[C@@H](Cc1ccccc1)C(=O)N[C@@H](CCCNC(=N)N)C(=O)c1nc2ccccc2s1	ST14	cell-free assay			Ki	0.94 nM
CCN1CCN(Cc2ccc(Nc3ncc(F)c(-c4cc(F)c5nc6n(c5c4)[C@H](C)CCC6)n3)nc2)CC1	Multidrug and toxin extrusion protein 1 (SLC47A1, Homo sapiens, UniProt Q96FL8)	enzyme activity	inhibitor		IC50	21.2 nM
COc1cc2c(cc1OC)CN(CCc1ccc(NC(=O)c3cccc4c(=O)c5cccc(OC)c5[nH]c34)cc1)CC2	HTR7	cell-free assay			Ki	235 nM
CCCCC1CNC2CCc3ccc(OC)cc3C12 (racemic)	HTR7	ligand displacement		radioligand	Ki	586 nM
CC1=CC(=O)[C@@H](O)[C@]2(C)[C@H]3[C@@H](O)[C@H](O)[C@@]4(C)OC[C@@]35[C@@H](C[C@@H]12)OC(=O)[C@H](O)[C@]54O	Serine/threonine-protein kinase pim-1 (PIM1, Homo sapiens, UniProt P11309)	binding		SPR	Kd	6570 nM
O=S(=O)(c1ccc(OCC(O)CN2CCCC2)c(Cl)c1)c1ccc(OCC(O)CN2CCCC2)c(Cl)c1 (centres unmarked)	ERG11	enzyme activity	inhibitor	mass spectrometry	IC50	> 50000 nM
CC(C)(NC(=O)[C@@H](N)CS)C(=O)N[C@@H](CO)C(=O)N[C@@H](CCCNC(=N)N)C(=O)NCC(=O)N[C@@H](CC(=O)O)C(=O)N[C@@H](Cc1c(F)c(F)c(F)c(F)c1F)C(=O)N1CCC(F)(F)C[C@H]1C(N)=O	Integrin alpha-V/beta-6	binding		BLI	Kd	70400 nM
CS(=O)(=O)N[C@@H](CCC(N)=O)C(=O)N[C@@H](Cc1ccccc1)C(=O)N[C@@H](CCCNC(=N)N)C(=O)c1nccs1	ST14	cell-free assay			Ki	17 nM
C[C@@H](O)[C@H](NC(=O)C(C)(C)NC(=O)[C@@H](N)CS)C(=O)N[C@@H](CCCNC(=N)N)C(=O)NCC(=O)N[C@@H](CC(=O)O)C(=O)N[C@@H](Cc1cccnc1)C(=O)N1CC(F)(F)C[C@H]1C(N)=O	Integrin alpha-V/beta-6	binding		BLI	Kd	54900 nM
Cc1cc(O)c2c(=O)c3c(O)cc(O)c4c5c(O)cc(O)c6c(=O)c7c(O)cc(C)c8c1c2c(c34)c(c78)c65	Calreticulin (CALR, Homo sapiens, UniProt P27797)	binding		MST	Kd	3680 nM
